Bioassay records from PubChem BioAssay.
The full list was thinned out, with hits kept by preference.
HUVEC prolif 384: blocks proliferation of human endothelial cells. HUVEC proliferation, CellTiter-Glo luminescence, 72 h; stronger effect = lower value. AID 648. viability, % at 10 µM (by protocol). hit rate 1.1% among 86,000;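 active = viability at or below 30%; inactive = viability above 30%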
Fibroblast inh: blocks proliferation of human lung fibroblasts; LL 47 human lung fibroblast viability, ATP luminescence; stronger effect = lower value; viability, % at 10 µM; hit rate 1.1% among 85,000;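 active = viability at or below 50% in the single dose screen; inactive = viability above 50%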;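 also: compound exposure lasted 72 h before the ATP readout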
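Times – overnight cell rest, 72 h compound treatment at 37 °C · Test system – human lung fibroblast line LL 47, low passage · Amount – 1,150 cells in each well · Controls – cell-only wells, no compound · Doses – 0.1% DMSO in all compound wells · Measured by – CellTiter-Glo luminescence · Buffer or medium – IMEM plus 15% FBS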
PTEN del growth: growth suppressors of cells with PTEN tumor suppressor deletion | viability, % at 10 µM | AID 827 | hit rate 1.2% among 140,000 | HCT116 PTEN-null viability, CellTiter-Glo, 60 h; stronger effect = lower value;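 active = viability at or below a set limit, 4 SD under the median of all tested compounds, cut at about 3.7% in these data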;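 also: PTEN knockout HCT116 line with beta catenin targeted HCT116 as companion control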
H69AR growth 86K: blocks growth of human H69AR lung tumor cells. viability, % at 10 µM. hit rate 6% among 85,000. H69AR lung tumor viability, ATP luminescence, 72 h; stronger effect = lower value;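 active = viability at or below 40%; inactive = viability above 40%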;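 also: multidrug resistant small cell line overexpressing MRP-1 efflux transporter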
bCat KO growth: beta-catenin-lacking colon tumor cell growth suppression; HCT116 beta-catenin knockout viability, CellTiter-Glo, 60 h; stronger effect = lower value; viability, % at 10 µM; hit rate 1.5% among 140,000; AID 818;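 active = viability at or under a set limit, the compound median less 4 SD, cut at about 6% in these data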
Numbers stand for hits; i = inactive; nt = no result shown.

SMILES | HUVEC prolif 384 | Fibroblast inh | PTEN del growth | H69AR growth 86K | bCat KO growth
COCCCNC(=O)c1ccc(Cn2c(=O)c3ccccc3n(Cc3ccccc3C)c2=O)cc1 | i | i | i | 19 | i
O=C(Nc1ccc(Cl)cc1)NC1CCCC1Cc1ccco1 (configuration not stated) | i | i | 2.9 | i | i
O=C(CSc1nc(-c2cccs2)cc(C(F)(F)F)n1)Nc1cc(OCC(F)(F)F)cc([N+](=O)[O-])c1 | nt | nt | i | nt | 2.1
COc1ccc(C2=NOC(C(=O)NCc3cccs3)C2)cc1OC (configuration not stated) | i | i | i | 24 | i
Cn1c(C(=O)NC2CCCCC2)cc2c(=O)n(C)c3ccccc3c21 | i | i | i | 11.0 | 3.4
CNC1=C(N(C(C)=O)c2ccc(Br)cc2)C(=O)c2ccccc2C1=O | nt | nt | 1.4 | nt | 1.3
OCCN1CCN(Cc2cc(Br)cc(Br)c2O)CC1 | i | i | i | i | i
COc1cccc(C2=CC(c3ccc(OC)c(OC)c3OC)n3nnnc3N2)c1 (configuration not stated) | i | i | i | 7.6 | i
Oc1ccc(N=Nc2n[nH]c(-c3ccc(Cl)cc3)n2)cc1 | nt | nt | i | nt | i
COC(=O)c1ccccc1NC(=O)N1CCN(C(=O)c2ccco2)CC1 | i | i | i | i | i
Cc1cc(C)n(-c2nc3c(c(=O)[nH]c(=O)n3C)n2CC(O)COc2ccc(Cl)cc2Cl)n1 (configuration not stated) | i | i | i | 13.2 | i
CCCOc1ccc(C(=O)C(CN2CCOCC2)c2ccccc2)cc1 (configuration not stated) | 3.0 | 46 | 2.1 | 1.6 | 2.6
N#Cc1ccccc1NC(=O)CSc1nnc(-c2ccccc2O)n1-c1ccccc1 | i | i | i | 33 | i
O=C(Cn1nnc(-c2ccccc2NC(=O)c2ccco2)n1)Nc1ccccc1 | i | i | i | 23 | i
CN1CCN(C(c2cccnc2)c2ccc3cccnc3c2O)CC1 (configuration not stated) | i | i | i | 15.6 | i
O=C(Nc1c(C(=O)c2ccccc2)oc2ccccc12)c1cc(-c2ccccc2O)n[nH]1 | nt | nt | 1.8 | nt | 1.9
COc1ccc(-c2nnc(SCC(=O)Nc3sc4c(c3C#N)CCCC4)n2-c2ccccc2)cc1 | 3.7 | 27 | 1.7 | 2.3 | 3.9
Cn1cccc1/C=N/NC(=O)c1ccn[nH]1 | nt | nt | i | nt | i
C=CCSC(=C(C#N)C#N)c1cc2c([nH]1)CCCC2 | 16.9 | 7.4 | 1.9 | 1.3 | 2.6
Cc1ccccc1OCCCCCNCCO | nt | nt | i | nt | i
CCOc1cccc(C(=O)Nc2nc(-c3ccc(S(=O)(=O)N4CCOCC4)cc3)cs2)c1 | i | i | i | 32 | i
COc1cc(/C=C/C(=O)OCC(=O)Nc2cc(C(F)(F)F)ccc2N2CCOCC2)ccc1O | nt | nt | i | nt | i
FC(F)(F)c1nnc2c(Sc3ccccn3)nc3ccccc3n12 | nt | nt | 2.7 | nt | 2.1
C=CCn1c(SCC(=O)N2CCc3ccccc3C2)nc2ccccc2c1=O | nt | nt | i | nt | i
CCOc1ccc2nc(NC(=O)C3CCN(c4cnccn4)CC3)sc2c1 | i | i | i | 33.7 | i
SMILES | HUVEC prolif 384 | Fibroblast inh | PTEN del growth | H69AR growth 86K | bCat KO growth
O=C(Nc1cccnc1)/C(N=Nc1cccnc1)=C(\O)c1ccccc1 | nt | nt | i | nt | i
Cc1ccccc1NC(=O)Nc1nnc(Cc2ccc([N+](=O)[O-])cc2)s1 | nt | nt | i | nt | i
COc1ccc(OC)c(N(CC(=O)Nc2cccnc2)S(=O)(=O)c2ccc(OC)c(OC)c2)c1 | i | i | i | i | i
CC(O)CNc1nc2ccccc2n1-c1ncnc2sc3c(c12)CCC3 (configuration not stated) | i | i | i | 38 | i
Cc1ccccc1OCC(=O)O/N=C(\N)Cc1ccc(Cl)cc1 | i | i | i | i | i
CCN(CC)CCNc1nc2c(c(=O)[nH]c(=O)n2C)n1CC(O)COc1ccc(Cl)cc1Cl (configuration not stated) | i | i | i | i | i
Cc1ccc(/C=C/C2=Cc3c(sc(NC(=O)CSc4n[nH]c(N)n4)c3C#N)C(C)(C)C2)o1 | i | i | i | 29 | i
Cc1sc2cc3c(c(C(=O)c4ccccc4)[n+]2c1C)-c1cccc2cccc-3c12 | nt | nt | 2.1 | nt | 2.2
CC(=O)Oc1cccc(/C=c2\sc3nc(-c4ccco4)nn3c2=O)c1 | i | i | i | 10.5 | i
CN1CCN(Cc2nc3ccccc3c(=O)n2Cc2nc(-c3ccc4ccccc4c3)cs2)CC1 | nt | nt | 0.7 | nt | 0.8
CCC(=O)OCCNc1cc(Sc2nc3ccccc3s2)c2nonc2c1[N+](=O)[O-] | i | 3.7 | 3.7 | 1.3 | 4.1
CC(/C=N\NC(=O)CN1CCN(S(=O)(=O)c2ccc(C)cc2)CC1)=C\c1ccccc1 | nt | nt | i | nt | i
O=S(=O)(c1ccc2c(c1)OCCO2)N1CCC(n2cnc3cc(F)ccc32)CC1 | i | i | i | i | i
CCOC(=O)C1=C(N)n2c(s/c(=C\c3ccco3)c2=O)=C(C(=O)OC(C)C)C1c1ccco1 (configuration not stated) | nt | nt | i | nt | i
O=C(NCc1ccco1)c1ccc(S(=O)(=O)N2CCCc3ccccc32)cc1 | i | i | i | 31 | i
O=C(NNC1=C(C(=O)C(F)(F)F)CCC1)c1cccc(O)c1 | i | i | i | i | i
Oc1c(CN2CCCCC2)cc(COCc2ccccc2)c2cccnc12 | nt | nt | 2.2 | nt | 1.7
CCOC(=O)Nc1ccc(=O)n(Cc2c(Cl)cccc2Cl)c1 | nt | nt | i | nt | i
CCOC(=O)c1cc(-c2ccccc2)sc1NC(=O)c1cc(OC)c(OC)c(OC)c1 | nt | nt | i | nt | i
C=CCc1ccc(OCCOCCOc2cccc3cccnc23)c(OC)c1 | nt | nt | i | nt | i
CC(C)OCCCNC(=O)c1ccncc1 | i | i | i | i | i
O=C(Nc1cc(SCCO)cc([N+](=O)[O-])c1)c1ccc(Br)o1 | nt | nt | i | nt | i
COc1ccc2[nH]c(O)c(N=O)c2c1 | nt | nt | i | nt | i
COc1ccc(C(=O)c2ccc(N3CCN(C(=O)c4ccc(F)cc4)CC3)c(F)c2)cc1Br | i | i | i | 36 | i
CCOC(=O)N1CCN(S(=O)(=O)c2ccc(C(=O)Nc3sc4c(c3C#N)CCC4)cc2)CC1 | i | i | i | 28 | i
SMILES | HUVEC prolif 384 | Fibroblast inh | PTEN del growth | H69AR growth 86K | bCat KO growth
CC(=O)Nc1ccc(S(=O)(=O)N2CCCc3ccccc32)cc1 | i | i | i | 13 | i
CCOC(=O)C1=C(N)n2c(s/c(=C/c3ccccc3)c2=O)=C(C(=O)OCC)C1c1ccccc1 (configuration not stated) | i | i | i | 9.5 | i
CCC1=NN(C(=O)Cc2ccc(OC)c(OC)c2)C(O)(C(F)(F)F)C1 (configuration not stated) | nt | nt | i | nt | i
CC(C)(C)n1ncc2c(=O)n(CC(=O)NCc3ccc(F)cc3)cnc21 | i | i | i | 21 | i
CCN1CCc2nc(NC(=O)c3ccccc3)sc2C1 | nt | nt | i | nt | i
COc1cccc2sc(Nc3nnc(-c4ccccc4Cl)o3)nc12 | 2.4 | 41 | i | 27 | i
COc1cccc2sc(Nc3nc(-c4cc5ccccc5oc4=O)cs3)nc12 | nt | nt | i | nt | i
CC(Nc1ccc(Cl)cc1)c1cc(Cl)ccc1O (configuration not stated) | i | i | i | 39 | i
